Data set [1] in a line: Cytotoxicity against mock-infected hamster BHK21 cells assessed as reduction in proliferation after 72 hrs by MTT method. In kind it is cell-based, Mesocricetus auratus, BHK-21. The method, boiled down:
(§1)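 MDBK and BHK cells seeded at 6 × 10⁵ and 1 × 10⁶ cells/mL respectively. Medium was MEM-Earle with L-glutamine, 1 mM pyruvate and kanamycin, plus 10% horse serum (MDBK) or 10% FBS (BHK). Cells exposed to serial compound dilutions at 37 °C, 5% CO₂; MTT viability read at 72 h. CC50 by linear regression versus untreated controls.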
(In general: Tetrazolium assays rely on reduction of a dye to a coloured formazan, in cell work by metabolically active cells.)

Data set [2] in a line: Cytotoxicity against mock-infected bovine MDBK cells assessed as reduction in proliferation after 72 hrs by MTT method. The conditions noted are these: cattle. The data set is classed as cell-based, Bos taurus. The gist of the method:
as §1

Data set [3] is described as follows: Antiviral activity against Vaccinia virus Lister ATCC VR-1549 infected in Vero 76 cells after 3 days by plaque reduction assays. The data set is classed as functional, cell-based. The conditions noted are these: ATCC VR-1549, Vero 76, 72 h.
Data set [4] can be described thus: Cytotoxicity against mock-infected human MT4 cells assessed as reduction in proliferation after 96 hrs by MTT method. The data set is classed as cell-based. The method, boiled down: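 Exponentially growing MT-4 cells seeded at 1 × 10⁵ cells/mL in RPMI-1640 with 10% FBS, penicillin and streptomycin. Held 96 h at 37 °C, 5% CO₂ with or without serial compound dilutions; viability by MTT. Compounds dissolved in DMSO at 100 mM stock, then diluted in medium. CC50 by linear regression.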

A short description of data set [5]: Antiviral activity against Bovine viral diarrhea virus 1-NADL ATCC VR-534 infected in MDBK cells assessed as protection from virus-induced cytopathogenicity after 3 to 4 days by MTT method. As to conditions: Bovine viral diarrhea virus isolates and strains, ATCC VR-534, MDBK. In kind it is functional, cell-based. The method, boiled down:
(§2)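 Confluent monolayers grown overnight (BHK-21 at 5×10⁴ cells/well for YFV and Reo-1; MDBK at 3×10⁴ cells/well for BVDV). Infection at m.o.i. 0.01 for 2 h in maintenance MEM-Earle with 0.5% inactivated FBS, then serial compound dilutions added. Viability read by MTT after 3–4 days at 37 °C. EC50 taken from linear regression against untreated controls.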
A general note: Protection from cytopathic effect is a common read-out in antiviral testing.

Data set [6] has as its system Vesicular stomatitis Indiana virus. The experiment in a line: Antiviral activity against Vesicular stomatitis Indiana virus ATCC VR 158 infected in Vero 76 cells after 2 days by plaque reduction assays. The data set is classed as functional, organism-based. The conditions noted are these: ATCC VR 158, Vero 76, 48 h. On the technique in general: Plaques are areas of infected cells; plaque reduction assays count them against a control.

Data set [7] concerns Human poliovirus 1 strain Sabin. Put plainly: Antiviral activity against Poliovirus 1 strain Sabin ATCC VR-1562 infected in Vero 76 cells after 2 days by plaque reduction assays. As to conditions: Enterovirus C, ATCC VR-1562, Vero 76, 48 h. In kind it is functional, organism-based.
Data set [8] concerns Human immunodeficiency virus 1. The experiment in a line: Antiviral activity against HIV-13B infected in MT4 cells assessed as protection from virus-induced cytopathogenicity after 4 days by MTT method. As to conditions: Human immunodeficiency virus 1, 3B, MT4, 96 h. The data set is classed as functional, organism-based. The method, boiled down:
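HIV-1 IIIB, taken from persistently infected H9/IIIB supernatant. MT-4 cells (1×10⁴/well) in RPMI with serial compound dilutions, infected with 100 CCID50 (m.o.i. 0.01). Viability by MTT after 4 days at 37 °C. EC50 = 50% protection from cytopathogenicity, by linear regression against untreated controls. Compounds kept as 100 mM DMSO stocks, diluted in medium.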

For the next data set, the system named is Human alphaherpesvirus 1. The experiment in a line: Antiviral activity against Human herpesvirus 1 strain KOS ATCC VR- 1493 infected in Vero 76 cells after 3 days by plaque reduction assays. In kind it is functional, organism-based. The conditions noted are these: Human alphaherpesvirus 1, KOS ATCC VR1493, Vero 76, 72 h.
In the next data set the test system is Coxsackievirus B5. Put plainly: Antiviral activity against Coxsackievirus B5 Faulkner (ATCC VR-185) infected in Vero 76 cells after 3 days by plaque reduction assays. The conditions noted are these: Enterovirus B, Vero 76, 72 h. The data set is classed as functional, organism-based.
Data set [9] in a line: Antiviral activity against Simian virus 12 3651 (ATCC VR- 214) infected in BHK21 cells assessed as protection from virus-induced cytopathogenicity after 3 to 4 days by MTT method. The data set is classed as functional, cell-based. The conditions noted are these: BHK-21. The method, boiled down:
as §2

The nature of data set [10]: Antiviral activity against Human respiratory syncytial virus A2 ATCC VR-1540 infected in Vero 76 cells after 5 days by plaque reduction assays. In kind it is functional, cell-based. The conditions noted are these: ATCC VR-1540, Vero 76, 120 h.
Another data set deals with Yellow fever virus. Put plainly: Antiviral activity against Yellow fever virus 17D Stamaril Pasteur J07B01 infected in BHK21 cells assessed as protection from virus-induced cytopathogenicity after 3 to 4 days by MTT method. The data set is classed as functional, cell-based. As to conditions: Stamaril Pasteur J07B01, BHK-21. The gist of the method:
as §2

Data set [11] is described as follows: Cytotoxicity against mock-infected African green monkey Vero 76 cells assessed as reduction in proliferation after 48 to 96 hrs by MTT method. The data set is classed as cell-based. As to conditions: chlorocebus sabaeus, Vero 76 cells (mock-infected). The gist of the method: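 Vero-76 cells seeded at 4 × 10⁵ cells/mL in D-MEM with L-glutamine, kanamycin and 10% FBS. Incubated at 37 °C, 5% CO₂, with or without serial dilutions of compound; viability read by MTT after 48–96 h. Run in parallel with antiviral assays. CC50 obtained by linear regression of % of untreated control.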

Each structure is given as a SMILES string. Some results are limits rather than exact numbers.

The values that follow come from ChEMBL document CHEMBL3352401, “Synthesis and antiviral activity of new phenylimidazopyridines and N-benzylidenequinolinamines derived by molecular simplification of phenylimidazo[4,5-g]quinolines” (Eur J Med Chem, 2014).

As a reminder, the CC50 is the concentration giving 50% cytotoxicity. For orientation: EC50 means the concentration needed to bring the measured effect to its halfway point.

Regarding `N#Cc1ccc(-c2nc3ccncc3[nH]2)cc1`, the CC50 at 72 h in data set [1] and in data set [2] was more than 100 µM throughout. For the same compound, the EC50 in [3] was 56 µM; in data set [5], 9 µM; in [6], more than 100 µM; in data set [7] it was more than 100 µM; in [8], more than 100 µM; in the data set on Human alphaherpesvirus 1, more than 100 µM. Also, the 50% effective concentration (EC50) (with Coxsackievirus B5; in data set [9]; in data set [10]; in the data set on Yellow fever virus) was more than 100 µM in each case. In [4], the CC50 at 96 h was more than 100 µM. For the same compound, the 50% cytotoxic concentration (CC50) in data set [11] was more than 100 µM.

`c1cnc2[nH]c(-c3ccoc3)nc2c1`: the CC50 at 72 h in data set [1] and in data set [2] was more than 100 µM each time. Further, the EC50 (in data set [3]; in data set [5]; in data set [6]; in data set [7]; in data set [8]; with Human alphaherpesvirus 1) was more than 100 µM in each case. In addition, the EC50 (in the data set on Coxsackievirus B5; in data set [9]; in [10]; in the data set on Yellow fever virus) was more than 100 µM in each case. Further, in [4], the CC50 at 96 h was more than 100 µM. Besides, the CC50 in data set [11] was more than 100 µM.

Turning to `CC(=O)c1ccc(-c2nc3cccnc3[nH]2)cc1`, the CC50 at 72 h in data set [1] and in data set [2] was more than 100 µM in each case. The EC50 in [3] is more than 100 µM; in data set [5], 65 µM; in data set [6], more than 100 µM; in [7], more than 100 µM; in data set [8], more than 100 µM; in the data set with Human alphaherpesvirus 1, more than 100 µM. The EC50 (with Coxsackievirus B5; in data set [9]; in data set [10]; in the data set on Yellow fever virus) was more than 100 µM in each case. Moreover, the CC50 at 96 h in data set [4] is more than 100 µM. Further, the CC50 in data set [11] is more than 100 µM.

For the compound `Nc1c(/N=C/c2ccc(C(F)(F)F)cc2)cc2cccnc2c1Cl`, the CC50 at 72 h in data set [1] is more than 25 µM; in data set [2], more than 100 µM. Further, the EC50 is more than 90 µM in [3]; 14 µM in data set [5]; more than 90 µM in data set [6]; 57 µM in data set [7]; more than 100 µM in data set [8]; more than 100 µM with Human alphaherpesvirus 1. Also, the EC50 in the data set on Coxsackievirus B5 was 29 µM; in data set [9], more than 25 µM; in data set [10], 12 µM; in the data set with Yellow fever virus it was more than 25 µM. For the same compound, in [4], the CC50 at 96 h worked out at 49 µM. Further, in [11], the CC50 stood at 90 µM.

Take `c1cnc2[nH]c(C3CCCCC3)nc2c1`: the CC50 at 72 h in data set [1] and in data set [2] was more than 100 µM each time. The EC50 (in [3]; in [5]; in data set [6]; in [7]; in data set [8]; in the data set with Human alphaherpesvirus 1) was more than 100 µM each time. The EC50 in the data set with Coxsackievirus B5 is 86 µM; in data set [9] it was more than 100 µM; in data set [10], more than 100 µM; with Yellow fever virus it was more than 100 µM. Moreover, in [4], the CC50 at 96 h is more than 100 µM. For the same compound, in [11], the CC50 is more than 100 µM.

In data set [3], `Nc1ccn(C[C@@H](CO)OCP(=O)(O)O)c(=O)n1` [CIDOFOVIR] registered an EC50 of 19 µM. Moreover, the CC50 in data set [11] is more than 100 µM.

On to `C[C@@]1(O)[C@H](O)[C@@H](CO)O[C@H]1n1cnc2c(=O)[nH]c(N)nc21` [2'-B-METHYL-GUANOSINE], for which the CC50 at 72 h in data set [1] and in data set [2] was more than 100 µM each time. The EC50 in data set [5] was 1.1 µM.

Regarding `C[C@@]1(O)[C@H](O)[C@@H](CO)O[C@H]1n1ccc(N)nc1=O`, the EC50 in data set [9] is 16 µM; in the data set on Yellow fever virus, more than 100 µM.

With `O=c1cnn([C@@H]2O[C@H](CO)[C@@H](O)[C@H]2O)c(=O)[nH]1` [6-AZAURIDINE], the EC50 in data set [10] came out at 1.2 µM. The CC50 in data set [11] was not below 12.5 µM.

For `C#C[C@@]1(O)[C@H](O)[C@@H](CO)O[C@H]1n1ccc(N)nc1=O` [2'-ETHYNYL-D-CYTIDINE], in data set [7], a half-maximal effect (EC50) was put at 23 µM. Also, the CC50 in data set [11] is more than 100 µM.

Regarding `Nc1nc2c(ncn2COCCO)c(=O)[nH]1` [ACYCLOVIR], in data set [11], the CC50 is more than 100 µM.
